{"source": "ChEMBL document CHEMBL2157969", "about": "“Chalcone inhibitors of the NorA efflux pump in Staphylococcus aureus whole cells and enriched everted membrane vesicles” (Bioorg Med Chem, 2012)", "key": {"[1]": {"target": "T1, Quinolone resistance protein NorA (Staphylococcus aureus) (UniProt P0A0J7)", "T1 sequence (whole entry)": "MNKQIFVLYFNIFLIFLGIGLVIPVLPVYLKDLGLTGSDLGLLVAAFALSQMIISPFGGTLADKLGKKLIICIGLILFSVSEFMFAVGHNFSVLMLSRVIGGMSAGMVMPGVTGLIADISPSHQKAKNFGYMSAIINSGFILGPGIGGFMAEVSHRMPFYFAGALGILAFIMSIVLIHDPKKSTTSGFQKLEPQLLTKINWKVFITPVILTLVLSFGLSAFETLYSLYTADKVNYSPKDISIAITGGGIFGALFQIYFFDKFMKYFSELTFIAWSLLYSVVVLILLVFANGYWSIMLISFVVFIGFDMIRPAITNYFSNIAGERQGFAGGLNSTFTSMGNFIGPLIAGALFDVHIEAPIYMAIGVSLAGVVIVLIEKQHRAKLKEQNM", "assay": "Inhibition of Staphylococcus aureus SA-1199B NorA expressed in Escherichia coli DH10B assessed as inhibition of Hoechst 33342 dye efflux at 10 uM after 150 to 160 secs by spectrofluorometric analysis in presence of 50 uM Mg2+", "in_short": "(§1)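 Everted membrane vesicles from E. coli DH10B carrying pTrcHis2C-norA, made by French press with 0.1 mM PMSF and 0.1 mg/mL DNase; pTrc99A vesicles serve as control. Vesicles at 80 µg protein/mL in 50 mM potassium HEPES, 8.5 mM NaCl, 2 mM MgCl₂, pH 7.2. Hoechst 33342 added, then Mg²⁺-ATP to energise, inhibitor at 150–160 s.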"}, "[2]": {"target": "T1, Quinolone resistance protein NorA (Staphylococcus aureus)", "assay": "Inhibition of Staphylococcus aureus SA-1199B NorA expressed in Escherichia coli DH10B assessed as inhibition of Hoechst 33342 dye efflux at 10 uM by spectrofluorometric analysis in presence of 50 uM Mg2+", "in_short": "as §1"}}, "note": "Calls of active or inactive are those of the source. The rule behind the calls is not given here."}
{"smiles": "CC(C)[C@@H]1NC(=O)[C@H](C)OC(=O)[C@@H](C(C)C)NC(=O)[C@@H](C(C)C)OC(=O)[C@H](C(C)C)NC(=O)[C@H](C)OC(=O)[C@@H](C(C)C)NC(=O)[C@@H](C(C)C)OC(=O)[C@H](C(C)C)NC(=O)[C@H](C)OC(=O)[C@@H](C(C)C)NC(=O)[C@@H](C(C)C)OC1=O", "values": [{"measurement": "inhibition", "setting": "[1]", "result": "Active"}, {"measurement": "inhibition", "setting": "[2]", "result": "Active"}]}
